Experimental data of several laboratories.
Target: Tyrosine-protein kinase receptor TYRO3 (TYRO3, Homo sapiens, UniProt Q06418)
One construct used (Q06418 41-890): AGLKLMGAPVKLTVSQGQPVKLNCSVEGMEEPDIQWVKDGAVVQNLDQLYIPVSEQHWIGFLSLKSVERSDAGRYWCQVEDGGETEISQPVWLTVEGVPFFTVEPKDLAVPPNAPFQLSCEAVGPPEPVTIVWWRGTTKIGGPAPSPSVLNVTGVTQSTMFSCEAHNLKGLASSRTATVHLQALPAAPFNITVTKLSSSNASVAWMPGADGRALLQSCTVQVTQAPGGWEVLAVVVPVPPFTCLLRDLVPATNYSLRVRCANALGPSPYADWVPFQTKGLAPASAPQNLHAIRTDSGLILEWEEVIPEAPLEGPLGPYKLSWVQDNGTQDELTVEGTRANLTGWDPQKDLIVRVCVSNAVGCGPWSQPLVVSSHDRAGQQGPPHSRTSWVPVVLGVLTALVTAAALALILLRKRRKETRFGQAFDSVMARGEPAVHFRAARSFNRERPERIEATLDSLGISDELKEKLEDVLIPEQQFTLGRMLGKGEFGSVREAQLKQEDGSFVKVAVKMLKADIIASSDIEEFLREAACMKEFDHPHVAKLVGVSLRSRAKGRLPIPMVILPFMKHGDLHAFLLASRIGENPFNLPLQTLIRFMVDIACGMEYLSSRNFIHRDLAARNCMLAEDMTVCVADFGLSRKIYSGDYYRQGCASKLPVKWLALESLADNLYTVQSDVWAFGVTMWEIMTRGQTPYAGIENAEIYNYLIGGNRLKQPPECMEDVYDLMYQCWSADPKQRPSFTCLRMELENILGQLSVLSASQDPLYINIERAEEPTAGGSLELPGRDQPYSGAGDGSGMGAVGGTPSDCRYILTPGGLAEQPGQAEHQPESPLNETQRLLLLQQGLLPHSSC

SMILES | read-out | action | technique | tested at | endpoint | value
Cc1c[nH]c2nccc(Oc3c(F)cc(Nc4cc(Cl)nc(N)n4)cc3F)c12 | cell-free assay |  | competition with immobilised ligand | 0.1 µM | remaining binding | 100%
Cn1c2c(Cl)c(Cl)ccc2c2cn[nH]c(=O)c21 | thermal stability |  | DSF | 10 µM | ΔTm | 1 °C
CCS(=O)(=O)c1cc2cc(C[C@@](O)(CC(C)(C)c3ccc(F)cc3C(N)=O)C(F)(F)F)[nH]c2cn1 | cell-free assay |  | competition with immobilised ligand | 1 µM | remaining binding | 92%
COc1cc2ncnc(Nc3ccc(Oc4ccccc4)c(C)c3C)c2cc1OC | enzyme activity | inhibitor |  | 1 µM | inhibition | 25%
Cc1ccc(Nc2nccc(N(C)c3ccc4c(C)n(C)nc4c3)n2)cc1S(N)(=O)=O | cell-free assay |  |  | 10 µM | inhibition | 55%
COc1cc2nccc(Oc3ccc(NC(=O)c4c5n(n(-c6ccc(F)cc6)c4=O)CCCC5)cc3)c2cc1OC | enzyme activity | inhibitor |  | 0.1 µM | inhibition | 71%
CC(C)(C)c1nc(-c2cccc(NS(=O)(=O)c3c(F)cccc3F)c2F)c(-c2ccnc(N)n2)s1 | enzyme activity | inhibitor | radiometric | 1 µM | remaining activity | 90%
O=C(O)c1cc(-c2ccc(C3CCNCC3)cc2)c2ccc(-c3ccc(C(F)(F)F)cc3)cc2c1 | cell-free assay |  | competition with immobilised ligand | 1 µM | remaining binding | 100%
Cc1ccc(C(=O)NCc2ccsc2)cc1C#Cc1cn(C(C)C)c2ncnc(N)c12 | enzyme activity | inhibitor |  | 1 µM | activity vs control | 89%
CN1CCC2(CC1)NC(=O)c1c(c3ccc(Cl)c(Cl)c3n1C)C2C#N (racemic) | thermal stability |  | DSF | 10 µM | ΔTm | 0.7 °C
Nc1ncnc2occ(-c3ccc(NC(=O)Nc4cc(C(F)(F)F)ccc4F)cc3)c12 | cell-free assay |  |  | 20 µM | remaining signal | 2%
O=C(N1CCS(=O)(=O)CC1)N1C[C@H](c2ccc(OC(F)(F)F)cc2)C[C@H](c2nc(C3CC3)no2)C1 | cell-free assay |  | competition with immobilised ligand | 1 µM | remaining binding | 98%
CCOc1cc(-c2nncn2C)ccc1Nc1ncc2cc(C)nc(NCC(C)(C)C)c2n1 | enzyme activity | inhibitor | FRET | 1 µM | inhibition | 19%
COc1cccc(CNC(=O)c2nc3scc(COCc4ccc(C(=O)O)cc4)c3c(=O)[nH]2)c1 | cell-free assay |  | competition with immobilised ligand | 1 µM | remaining binding | 100%
O=C1Nc2ccc(Cl)cc2C1=Cc1cc(Cl)c(O)c(Cl)c1 | cell-free assay |  |  | 0.5 µM | remaining signal | 94.9%
CC(C)(O)[C@H]1CC[C@H](Nc2ccc3ncc(-c4cccc(C(F)(F)F)c4)n3n2)CC1 | enzyme activity | inhibitor |  | 1 µM | remaining activity | 22.3%
CCC(=O)N[C@H]1CC[C@@H](C(=O)N(C)c2ccc(-c3nc4ccccc4o3)cc2)C1 | cell-free assay |  | competition with immobilised ligand | 1 µM | remaining binding | 92%
Cc1sc(C(=O)NC2COC2)cc1-n1cc(NC(=O)Nc2c(F)cccc2Cl)cn1 | enzyme activity | inhibitor |  | 10 µM | remaining activity | 98.8%
CCN(CC)CCNC(=O)c1c(C)[nH]c(/C=C2\C(=O)Nc3ccc(F)cc32)c1C | cell-free assay |  |  | 10 µM | inhibition | 95%
CNC(=O)c1cc2c(Oc3ccc(NC(=O)C4(C(=O)Nc5ccc(F)cc5)CC4)cc3)ccnc2cc1OC | enzyme activity | inhibitor | radiometric | 1 µM | inhibition | 100%
Cc1ccc(NC(=O)c2ccc(C)c(C(F)(F)F)c2)cc1C#Cc1nn(C2CCC(O)CC2)c2ncnc(N)c12 (centres unmarked) | cell-free assay |  |  | 10 µM | remaining signal | 2%
Cn1c2c(Cl)c(Cl)ccc2c2cc(N)[nH]c(=O)c21 | thermal stability |  | DSF | 10 µM | ΔTm | 1.1 °C
CCCS(=O)(=O)Nc1ccc(F)c(C(=O)c2c[nH]c3ncc(-c4ccc(Cl)cc4)cc23)c1F | enzyme activity | inhibitor |  | 1 µM | inhibition | < 10%
Cn1c2c(c3ccc(Cl)c(Cl)c31)C(C#N)C(C)(C)NC2=O (centres unmarked) | thermal stability |  | DSF | 10 µM | ΔTm | 0.5 °C
Cc1nc(N2CC[C@@H](O)C2)ncc1-c1cc(C(F)(F)F)cc2[nH]ncc12 | cell-free assay |  | competition with immobilised ligand | 1 µM | remaining binding | 66%
Oc1cccc(-c2nc(N3CCOCC3)c3oc4ncccc4c3n2)c1 | cell-free assay |  |  | 0.5 µM | remaining signal | 102%
CC/C(=N\NC(=O)NCc1cccc(O)c1)c1ccc(O)c(C)c1O | enzyme activity | inhibitor |  | 0.1 µM | inhibition | 2.7%
O=C(Nc1cnn(-c2csc(C(=O)NC3COC3)c2)c1)Nc1ccccc1Cl | enzyme activity | inhibitor |  | 5 µM | remaining activity | 75.4%
CCCOc1ccc([C@H]2[C@H](C(=O)O)[C@@H](c3ccc4c(c3)OCO4)CN2CC(=O)Nc2c(CC)cccc2CC)cc1 | cell-free assay |  | competition with immobilised ligand | 1 µM | remaining binding | 100%
